Experiments:
Assay type in all cases: functional
[1] = system: MCF7; assay: Anticancer activity against human MCF7 cells assessed as cell growth at 100 uM after 48 hrs by sulforhodamine B assay; conditions: MCF7, 48 h, read-out: Activity
[2] = system: SF-268; assay: Anticancer activity against human SF268 cells assessed as cell growth at 100 uM after 48 hrs by sulforhodamine B assay; conditions: SF-268, 48 h, read-out: Activity
[3] = system: K562; assay: Growth inhibition of human K562 cells after 48 hrs by sulforhodamine B assay; conditions: K562, 48 h
Method in brief: (§1)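 NCI 60-human-tumor-cell-line panel, with compounds tested over a 5-log dose range. Values are taken from dose-response curves as log10 molar concentrations: GI50 is 50% net growth inhibition, TGI is total growth inhibition, and LC50 is 50% net cell death.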

[4] = Growth inhibition of human […] cells after 48 hrs by sulforhodamine B assay; method in brief: as §1
[5] = system: NCI-H23; assay: Growth inhibition of human NCI-H23 cells after 48 hrs by sulforhodamine B assay; conditions: NCI-H23, 48 h; method in brief: as §1
[6] = system: NCI-H322M; assay: Growth inhibition of human NCI-H322M cells after 48 hrs by sulforhodamine B assay; method in brief: as §1
[7] = system: NCI-H522; assay: Growth inhibition of human NCI-H522 cells after 48 hrs by sulforhodamine B assay; conditions: NCI-H522, 48 h; method in brief: as §1
[8] = system: COLO 205; assay: Growth inhibition of human COLO205 cells after 48 hrs by sulforhodamine B assay; conditions: COLO 205, 48 h; method in brief: as §1
[9] = system: HCT-116; assay: Growth inhibition of human HCT116 cells after 48 hrs by sulforhodamine B assay; conditions: HCT-116, 48 h; method in brief: as §1
[10] = system: SW-620; assay: Growth inhibition of human SW620 cells after 48 hrs by sulforhodamine B assay; conditions: SW-620, 48 h
Method in brief: (§2)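 Run in the NCI 60-human-tumour-cell-line panel, tested over a 5-log dose range. Dose–response curves gave three values per cell line, each as a log10 molar concentration: GI50 (50% inhibition of net cell growth), TGI (total inhibition of net growth) and LC50 (50% net cell death). The mean graph midpoint is the arithmetic mean over all lines, with insensitive lines entered at the highest concentration tested.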

[11] = system: SF-268; assay: Growth inhibition of human SF268 cells after 48 hrs by sulforhodamine B assay; conditions: SF-268, 48 h; method in brief: as §1
[12] = system: SF-295; assay: Growth inhibition of human SF295 cells after 48 hrs by sulforhodamine B assay; conditions: SF-295, 48 h; method in brief: as §1
[13] = system: SNB-19; assay: Growth inhibition of human SNB19 cells after 48 hrs by sulforhodamine B assay; conditions: SNB-19, 48 h; method in brief: as §2
[14] = system: U-251; assay: Growth inhibition of human U251 cells after 48 hrs by sulforhodamine B assay; conditions: U-251, 48 h; method in brief: as §2
[15] = system: LOX IMVI; assay: Growth inhibition of human LOXIMVI cells after 48 hrs by sulforhodamine B assay; method in brief: as §1
[16] = system: M14; assay: Growth inhibition of human M14 cells after 48 hrs by sulforhodamine B assay; conditions: M14, 48 h; method in brief: as §1
[17] = system: SK-MEL-2; assay: Growth inhibition of human SK-MEL-2 cells after 48 hrs by sulforhodamine B assay; conditions: SK-MEL-2, 48 h; method in brief: as §1
[18] = system: SK-MEL-28; assay: Growth inhibition of human SK-MEL-28 cells after 48 hrs by sulforhodamine B assay; conditions: SK-MEL-28, 48 h; method in brief: as §1
[19] = system: SK-MEL-5; assay: Growth inhibition of human SK-MEL-5 cells after 48 hrs by sulforhodamine B assay; conditions: SK-MEL-5, 48 h; method in brief: as §1
[20] = system: UACC-62; assay: Growth inhibition of human UACC62 cells after 48 hrs by sulforhodamine B assay; conditions: UACC-62, 48 h; method in brief: as §2
[21] = system: OVCAR-3; assay: Growth inhibition of human OVCAR-3 cells after 48 hrs by sulforhodamine B assay; conditions: OVCAR-3, 48 h; method in brief: as §1
[22] = system: OVCAR-4; assay: Growth inhibition of human OVCAR4 cells after 48 hrs by sulforhodamine B assay; conditions: OVCAR-4, 48 h; method in brief: as §1
[23] = system: OVCAR-5; assay: Growth inhibition of human OVCAR5 cells after 48 hrs by sulforhodamine B assay; conditions: OVCAR-5, 48 h; method in brief: as §1
[24] = system: 786-0; assay: Growth inhibition of human 786-0 cells after 48 hrs by sulforhodamine B assay; conditions: 786-0, 48 h; method in brief: as §1
[25] = system: CAKI-1; assay: Growth inhibition of human Caki1 cells after 48 hrs by sulforhodamine B assay; conditions: CAKI-1, 48 h; method in brief: as §1
[26] = system: RXF 393; assay: Growth inhibition of human RXF393 cells after 48 hrs by sulforhodamine B assay; conditions: RXF 393, 48 h; method in brief: as §1
[27] = system: NCI/ADR-RES; assay: Growth inhibition of human NCI/ADR-RES cells after 48 hrs by sulforhodamine B assay; method in brief: as §1
[28] = system: MDA-MB-231; assay: Growth inhibition of human MDA-MB-231 cells after 48 hrs by sulforhodamine B assay; conditions: MDA-MB-231, 48 h; method in brief: as §1
[29] = Growth inhibition of human Hs 578T cells after 48 hrs by sulforhodamine B assay; method in brief: as §1
[30] = system: MDA-MB-435; assay: Growth inhibition of human MDA-MB-435 cells after 48 hrs by sulforhodamine B assay; conditions: MDA-MB-435, 48 h; method in brief: as §1
[31] = read-out: pLC50 (the source's name) (converted)

Nc1cc(N)c2nc(-c3ccccc3)c(NCc3ccc(F)cc3)nc2c1
growth at 100 µM [1]: 1% | growth at 100 µM [2]: 1% | GI50 [3]: 4.37 µM | LC50 [3]: > 100 µM | TGI ([3]; read-out: pTGI (converted)): > 100 µM | GI50 [4]: 2.51 µM | LC50 [4]: > 100 µM | TGI ([4]; read-out: pTGI (converted)): 6.31 µM | GI50 [5]: 2.4 µM | LC50 (50% net cell kill concentration) [5]: 8.91 µM | TGI ([5]; read-out: pTGI (converted)): 4.57 µM | GI50 [6]: 3.47 µM | LC50 [6]: 40.7 µM | TGI ([6]; read-out: pTGI (converted)): 11.5 µM | GI50 [7]: > 100 µM | LC50 [7]: > 100 µM | TGI ([7]; read-out: pTGI (converted)): > 100 µM | GI50 [8]: 2.51 µM | LC50 (50% net cell kill) [8]: > 100 µM | TGI ([8]; read-out: pTGI (converted)): 6.17 µM | GI50 [9]: 12.9 µM | LC50 (concentration causing 50% net cell death) [9]: > 100 µM | TGI ([9]; read-out: pTGI (converted)): > 100 µM | GI50 [10]: 2.19 µM | CC50 [10, 31]: > 100 µM | TGI ([10]; read-out: pTGI (converted)): 9.55 µM | GI50 [11]: 2.82 µM | LC50 [11]: 40.7 µM | TGI ([11]; read-out: pTGI (converted)): 7.59 µM | GI50 [12]: 3.47 µM | LC50 (50% net cell kill) [12]: 64.6 µM | TGI ([12]; read-out: pTGI (converted)): 13.5 µM | GI50 [13]: 6.61 µM | LC50 [13]: 52.5 µM | TGI ([13]; read-out: pTGI (converted)): 20 µM | GI50 [14]: 1.58 µM | LC50 (50% net cell kill) [14]: 6.31 µM | TGI ([14]; read-out: pTGI (converted)): 3.16 µM | GI50 [15]: 1.51 µM | LC50 [15]: 6.61 µM | TGI ([15]; read-out: pTGI (converted)): 3.16 µM | GI50 [16]: 23.4 µM | CC50 [16, 31]: > 100 µM | TGI ([16]; read-out: pTGI (converted)): 56.2 µM | GI50 [17]: 5.25 µM | CC50 [17, 31]: > 100 µM | TGI ([17]; read-out: pTGI (converted)): > 100 µM | GI50 [18]: 1.91 µM | CC50 [18, 31]: 7.41 µM | TGI ([18]; read-out: pTGI (converted)): 3.8 µM | GI50 [19]: 1.86 µM | CC50 [19, 31]: 6.92 µM | TGI ([19]; read-out: pTGI (converted)): 3.63 µM | GI50 [20]: 15.5 µM | CC50 [20, 31]: 56.2 µM | TGI ([20]; read-out: pTGI (converted)): 29.5 µM | GI50 [21]: 2.4 µM | CC50 [21, 31]: > 100 µM | TGI ([21]; read-out: pTGI (converted)): 6.46 µM | GI50 [22]: 1.7 µM | CC50 [22, 31]: 60.3 µM | TGI ([22]; read-out: pTGI (converted)): 8.13 µM | GI50 [23]: 2.63 µM | CC50 [23, 31]: > 100 µM | TGI ([23]; read-out: pTGI (converted)): 7.59 µM | GI50 [24]: 23.4 µM | CC50 [24, 31]: > 100 µM | TGI ([24]; read-out: pTGI (converted)): 61.7 µM | GI50 [25]: 15.1 µM | CC50 [25, 31]: 89.1 µM | TGI ([25]; read-out: pTGI (converted)): 37.2 µM | GI50 [26]: 12.3 µM | CC50 [26, 31]: 60.3 µM | TGI ([26]; read-out: pTGI (converted)): 26.9 µM | GI50 [27]: 2.45 µM | CC50 [27, 31]: 28.2 µM | TGI ([27]; read-out: pTGI (converted)): 5.75 µM | GI50 [28]: 2.14 µM | CC50 [28, 31]: 19.5 µM | TGI ([28]; read-out: pTGI (converted)): 5.13 µM | GI50 [29]: 4.9 µM | CC50 [29, 31]: > 100 µM | TGI ([29]; read-out: pTGI (converted)): > 100 µM | GI50 [30]: 2 µM | CC50 [30, 31]: 6.92 µM | TGI ([30]; read-out: pTGI (converted)): 3.72 µM

— ChEMBL document CHEMBL1137710, “Synthesis and in vitro antitumor activity of new quinoxaline derivatives” (2009)
